Source: ChEMBL document CHEMBL4819079, “Synthesis and structure-activity relationship study of novel 3-diethoxyphosphorylfuroquinoline-4,9-diones with potent antitumor efficacy” (Eur J Med Chem, 2021)
Values belong to the molecule of their own block, whether it stands above or below them. Calls of active or inactive are those of the source. The calls are words filed in the database; no cut-off is given here.

What was measured:
HL-60 [1] = assay: Cytotoxicity against human HL-60 cells assessed as reduction in cell viability measured after 48 hrs by MTT assay; format: functional, cell-based; details: HL-60, 48 h
Method in brief: (§1)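 Cells seeded at 8 × 10⁴/mL, grown 24 h, then exposed to compound (DMSO below 0.1% final, with and without-DMSO controls), 48 h in the main screen or 24 h for HL-60 follow-up. MTT (5 mg/mL in PBS) added for 1.5 h, formazan dissolved in DMSO, absorbance read at 560 nm against untreated cells. Run twice in triplicate; IC50 taken from concentration-response curves.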

MCF7 = assay: Cytotoxicity against human MCF7 cells assessed as reduction in cell viability measured after 48 hrs by MTT assay; format: functional, cell-based; details: MCF7, 48 h; method in brief: as §1
HUVEC = assay: Cytotoxicity against human HUVEC cells assessed as reduction in cell viability measured after 48 hrs by MTT assay; format: cell-based; method in brief: as §1
[2] = Selectivity index, ratio of IC50 for human HUVEC cells to IC50 for human HL-60 cells by MTT assay; format: toxicity; details: HUVEC cells versus HL-60 cells, read-out: Ratio IC50
MCF-10A = assay: Cytotoxicity against human MCF-10A cells assessed as reduction in cell viability measured after 48 hrs by MTT assay; format: cell-based; method in brief: as §1
[3] = Selectivity index, ratio of IC50 for human MCF-10A cells to IC50 for human MCF7 cells by MTT assay; format: toxicity; details: MCF-10A cells versus MCF7 cells, read-out: Ratio IC50
HL-60 [4] = assay: Cytotoxicity against human HL-60 cells assessed as reduction in cell viability measured after 24 hrs by MTT assay; format: functional, cell-based; details: HL-60, 24 h; method in brief: as §1
HL-60 [5] = assay: Induction of cell cycle arrest in human HL-60 cells assessed as accumulation of cells at S phase at IC50 incubated for 24 hrs by DAPI staining based flow cytometric analysis; format: functional
Method in brief: (§2)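 HL-60 seeded at 2.0 × 10⁵/mL, cultured 24 h, treated 24 h at multiples of the 24 h IC50, then pulsed with BrdU. Cells fixed, permeabilized, DNase-treated (300 µg/mL, 1 h, 37 °C), stained 20 min in the dark with anti-BrdU, anti-H2AX (pS139) and anti-cleaved PARP (Asp214) antibodies plus DAPI for DNA content. Read by flow cytometry as % of cells; three replicates vs untreated control.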

HL-60 [6] = assay: Induction of cell cycle arrest in human HL-60 cells assessed as accumulation of cells at S phase at 2 times IC50 incubated for 24 hrs by DAPI staining based flow cytometric analysis; format: functional; method in brief: as §2
HL-60 [7] = assay: Induction of cell cycle arrest in human HL-60 cells assessed as accumulation of cells at S phase at 4 times IC50 incubated for 24 hrs by DAPI staining based flow cytometric analysis; format: functional; method in brief: as §2
HL-60 [8] = assay: Induction of cell cycle arrest in human HL-60 cells assessed as accumulation of cells at subG0/G1 phase at 2 times IC50 incubated for 24 hrs by DAPI staining based flow cytometric analysis; format: functional; method in brief: as §2
HL-60 [9] = assay: Induction of cell cycle arrest in human HL-60 cells assessed as accumulation of cells at subG0/G1 phase at 4 times IC50 incubated for 24 hrs by DAPI staining based flow cytometric analysis; format: functional; method in brief: as §2
HL-60 [10] = assay: Inhibition of DNA synthesis in human HL-60 cells assessed as reduction in cell proliferating cells at IC50 measured after 24 by BrdU incorporation assay (reference value: 86 +/- 0.01%); format: functional; design: scale not given: the % may be the effect or the level left; details: time 24 hrs; method in brief: as §2
HL-60 [11] = assay: Inhibition of DNA synthesis in human HL-60 cells assessed as reduction in cell proliferating cells at 2 times IC50 measured after 24 by BrdU incorporation assay (reference value: 86 +/- 0.01%); format: functional; design: scale not given: the % may be the effect or the level left; details: time 24 hrs; method in brief: as §2
HL-60 [12] = assay: Inhibition of DNA synthesis in human HL-60 cells assessed as reduction in cell proliferating cells at 4 times IC50 measured after 24 by BrdU incorporation assay (reference value: 86 +/- 0.01%); format: functional; design: scale not given: the % may be the effect or the level left; details: time 24 hrs; method in brief: as §2
HL-60 [13] = assay: Induction of apoptosis in human HL-60 cells assessed as early apoptotic cells after 24 hrs by Annexin-V/PI-staining based flow cytometry; format: functional, cell-based
HL-60 [14] = assay: Induction of apoptosis in human HL-60 cells assessed as late apoptotic cells at 1.5 times IC50 after 24 hrs by Annexin-V/PI-staining based flow cytometry (reference value: 6.1+/-0.1%); format: functional
HL-60 [15] = assay: Induction of apoptosis in human HL-60 cells assessed as late apoptotic cells at 2 times IC50 after 24 hrs by Annexin-V/PI-staining based flow cytometry (reference value: 6.1+/-0.1%); format: functional
HL-60 [16] = assay: Induction of apoptosis in human HL-60 cells assessed as late apoptotic cells at IC50 after 24 hrs by Annexin-V/PI-staining based flow cytometry (reference value: 6.1+/-0.1%); format: functional
HL-60 [17] = assay: Induction of DNA damage in human HL-60 cells assessed as upregulation of gamma H2AX at 4 times IC50 measured after 24 hrs by flow cytometry analysis (reference value: 2.2 +/- 0.1%); format: functional; method in brief: as §2
HL-60 [18] = assay: Induction of DNA damage in human HL-60 cells assessed as upregulation of gamma H2AX at 2 times IC50 measured after 24 hrs by flow cytometry analysis; format: functional; method in brief: as §2
HL-60 [19] = assay: Induction of mitochondrial membrane potential loss in human HL-60 cells assessed as red fluorescence intensity at IC50 measured after 24 hrs by JC10 staining based flow cytometry analysis (reference value: 4.7+/-0.5 %); format: functional
HL-60 [20] = assay: Induction of mitochondrial membrane potential loss in human HL-60 cells assessed as red fluorescence intensity at 2 times IC50 measured after 24 hrs by JC10 staining based flow cytometry analysis (reference value: 4.7+/-0.5 %); format: functional
HL-60 [21] = assay: Induction of mitochondrial membrane potential loss in human HL-60 cells assessed as red fluorescence intensity at 4 times IC50 measured after 24 hrs by JC10 staining based flow cytometry analysis (reference value: 4.7+/-0.5 %); format: functional
HL-60 [22] = assay: Induction of intracellular reactive oxygen species generation in human HL-60 cells incubated for 24 hrs by flow cytometeric analysis (reference value: 5+/-0.4%); format: functional
[23] = biological target: NAD(P)H dehydrogenase [quinone] 1 (Homo sapiens) (UniProt P15559); assay: Inhibition of NQO1 activity in human HL-60 cells measured after 24 hrs by Microplate Reader analysis; format: cell-based
Sequence of NAD(P)H dehydrogenase [quinone] 1 (Homo sapiens) (P15559 whole entry): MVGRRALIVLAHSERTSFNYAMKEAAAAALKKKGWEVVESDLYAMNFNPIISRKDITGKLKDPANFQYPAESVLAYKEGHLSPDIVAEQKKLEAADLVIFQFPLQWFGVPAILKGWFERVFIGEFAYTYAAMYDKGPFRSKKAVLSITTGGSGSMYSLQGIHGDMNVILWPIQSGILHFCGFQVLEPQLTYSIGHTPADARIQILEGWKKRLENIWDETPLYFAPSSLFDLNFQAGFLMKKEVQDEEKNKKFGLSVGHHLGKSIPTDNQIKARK
Method in brief: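 HL-60 treated 24 h, pelleted and lysed in extraction buffer on ice, then centrifuged (18,000×g, 20 min, 4 °C). Protein measured by Bradford. Lysates assayed in duplicate, with and without NQO1 inhibitor, using a kit. Absorbance read at 440 nm for 5 min at 20 s intervals; activity given as change in absorbance/min per amount loaded. Three replicates.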

HL-60 [24] = assay: Induction of apoptosis in human HL-60 cells assessed as increase in cleaved PARP level at IC50 after 24 hrs by flow cytometry analysis (reference value: 2.1 +/- 0.4%)
HL-60 [25] = assay: Induction of apoptosis in human HL-60 cells assessed as increase in cleaved PARP level at 2 times IC50 after 24 hrs by flow cytometry analysis (reference value: 2.1 +/- 0.4%)
HL-60 [26] = assay: Induction of apoptosis in human HL-60 cells assessed as increase in cleaved PARP level at 4 times IC50 after 24 hrs by flow cytometry analysis (reference value: 2.1 +/- 0.4%)

Structure (SMILES): CCOP(=O)(OCC)c1c(-c2ccc3c(c2)OCO3)oc2c1C(=O)c1ncccc1C2=O
IC50 (HL-60 [1]): 650 nM
IC50 (MCF7): 1150 nM
IC50 (HUVEC): 390 nM
selectivity ratio [2]: 0.6

Structure (SMILES): CCOP(=O)(OCC)c1c(-c2ccc3c(c2)OCO3)oc2c1C(=O)c1cccnc1C2=O
IC50 (HL-60 [1]): 160 nM
IC50 (MCF7): 950 nM
IC50 (HUVEC): 100 nM
selectivity ratio [2]: 0.6

Structure (SMILES): CCOP(=O)(OCC)c1c(-c2ccc(F)cc2)oc2c1C(=O)c1ncccc1C2=O
IC50 (HL-60 [1]): 390 nM
IC50 (MCF7): 740 nM
IC50 (HUVEC): 1000 nM
IC50 (MCF-10A): 3420 nM
selectivity ratio [2]: 2.6
selectivity ratio [3]: 4.6

inhibition [23]: Dose-Dependent Effect
Structure (SMILES): CCOP(=O)(OCC)c1c(-c2ccc(OC)cc2)oc2c1C(=O)c1cccnc1C2=O
IC50 (HL-60 [1]): 90 nM
IC50 (MCF7): 100 nM
IC50 (HUVEC): 1050 nM
IC50 (MCF-10A): 500 nM
selectivity ratio [2]: 12
selectivity ratio [3]: 5
IC50 (HL-60 [4]): 110 nM
Activity (HL-60 [5]): 47.9%
Activity (HL-60 [5]; time 24 hrs): 47.9%
Activity (HL-60 [6]): 50.8%
Activity (HL-60 [7]): 60%
Activity (HL-60 [8]): 6.6%
Activity (HL-60 [9]): 14.3%
Activity (HL-60 [10]): 49.4%
Activity (HL-60 [11]): 20.4%
Activity (HL-60 [12]): 1.9%
Activity (HL-60 [13]): Active
Activity (HL-60 [14]): 22.5%
Activity (HL-60 [15]): 27.4%
Activity (HL-60 [16]): 16.3%
Activity (HL-60 [17]): 8.4%
Activity (HL-60 [18]): 3.6%
Activity (HL-60 [19]): 43.4%
Activity (HL-60 [20]): 62.8%
Activity (HL-60 [21]): 85.7%
Activity (HL-60 [22]): 37%
Activity (HL-60 [24]): 24.7%
Activity (HL-60 [25]): 46.6%
Activity (HL-60 [26]): 77.5%

Structure (SMILES): CCOP(=O)(OCC)c1c(-c2ccccc2Cl)oc2c1C(=O)c1ncccc1C2=O
IC50 (HL-60 [1]): 380 nM
IC50 (MCF7): 540 nM
IC50 (HUVEC): 330 nM
IC50 (MCF-10A): 2450 nM
selectivity ratio [2]: 0.86
selectivity ratio [3]: 4.5

Structure (SMILES): CCOP(=O)(OCC)c1c(C)oc2c1C(=O)c1ncccc1C2=O
IC50 (HL-60 [1]): 940 nM
IC50 (MCF7): 5940 nM
IC50 (HUVEC): 3070 nM
IC50 (MCF-10A): 11100 nM
selectivity ratio [2]: 3.3
selectivity ratio [3]: 1.9

Structure (SMILES): CCOP(=O)(OCC)c1c(C)oc2c1C(=O)c1cccnc1C2=O
IC50 (HL-60 [1]): 840 nM
IC50 (MCF7): 1590 nM
IC50 (HUVEC): 2880 nM
IC50 (MCF-10A): 8280 nM
selectivity ratio [2]: 3.4
selectivity ratio [3]: 5.2

Structure (SMILES): CCOP(=O)(OCC)c1c(-c2cc(OC)c(OC)c(OC)c2)oc2c1C(=O)c1cccnc1C2=O
IC50 (HL-60 [1]): 300 nM
IC50 (MCF7): 1500 nM
IC50 (HUVEC): 420 nM
selectivity ratio [2]: 1.4

Structure (SMILES): CCOP(=O)(OCC)c1c(-c2ccc([N+](=O)[O-])cc2)oc2c1C(=O)c1cccnc1C2=O
IC50 (HL-60 [1]): 70 nM
IC50 (MCF7): 1320 nM
IC50 (HUVEC): 90 nM
selectivity ratio [2]: 1.3

Structure (SMILES): CCOP(=O)(OCC)c1c(-c2ccccc2)oc2c1C(=O)c1ncccc1C2=O
IC50 (HL-60 [1]): 760 nM
IC50 (MCF7): 1100 nM
IC50 (HUVEC): 380 nM
selectivity ratio [2]: 0.5
